Assay results as given in ChEMBL document CHEMBL4627259, “Discovery of LY3325656: A GPR142 agonist suitable for clinical testing in human” (Bioorg Med Chem Lett, 2020).

Biological target: T1, Probable G-protein coupled receptor 142 (Homo sapiens) (UniProt Q7Z601)
T1 sequence (whole entry): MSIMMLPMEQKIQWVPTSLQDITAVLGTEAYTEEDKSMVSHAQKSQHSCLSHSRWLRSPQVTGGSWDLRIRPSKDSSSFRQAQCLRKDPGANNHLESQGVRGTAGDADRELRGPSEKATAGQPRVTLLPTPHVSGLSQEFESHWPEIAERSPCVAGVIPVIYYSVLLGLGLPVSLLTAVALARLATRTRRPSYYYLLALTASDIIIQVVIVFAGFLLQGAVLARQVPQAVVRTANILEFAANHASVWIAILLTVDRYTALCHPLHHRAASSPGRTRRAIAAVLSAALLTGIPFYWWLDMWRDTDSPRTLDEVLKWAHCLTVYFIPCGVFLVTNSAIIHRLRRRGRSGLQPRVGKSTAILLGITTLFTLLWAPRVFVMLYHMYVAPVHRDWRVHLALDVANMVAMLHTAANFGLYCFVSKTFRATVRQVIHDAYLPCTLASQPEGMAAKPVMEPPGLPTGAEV
Test: Agonist activity at human GPR142 receptor expressed in HEK293 cells assessed as accumulation of inositol phosphate at 30 uM to 1 nM incubated for 1 hr followed by IP1-d2 addition by HTRF assay relative to control
Type: functional, cell-based
Conditions: not given
How it was run: (§1)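 HEK293 cells stably expressing human GPR142 (DMEM, 10% FBS, 800 ug/mL G418, 37 °C, 5% CO2), seeded 5000 cells/well and left 18 h to attach. Compounds added at 30 uM to 1 nM, 1 h incubation in HBSS (+Ca, +Mg), 0.1% BSA, 50 mM LiCl, 20 mM HEPES pH 7.2. IP-1 HTRF read-out: IP1-d2 then cryptate, 1 h at 25 °C, 665/620 nm ratio converted via IP-1 standard curve; EC50 by 4-parameter logistic fit.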

Row | Compound | Emax [%]
1 | Cc1ncn(CC(F)F)c1NC(=O)[C@H]1CCC[C@@H](N(C)C(=O)c2cccc(Cl)c2)C1 | 99
2 | CN(C(=O)c1cccc(C(F)(F)F)c1)[C@@H]1CCO[C@H](c2nnc(-c3cnc4n3CCOC4)[nH]2)C1 | 108
3 | CN(C(=O)c1cccc(C(F)(F)F)c1)[C@@H]1CCC[C@H](c2nnc(-c3cnc4n3CCOC4)[nH]2)C1 | 102
4 | Cc1ncn(CC(F)F)c1-c1nnc([C@H]2CCC[C@@H](N(C)C(=O)c3cccc(C(F)(F)F)c3)C2)[nH]1 | 109
5 | Cc1ncn(CCN2CCOCC2)c1NC(=O)[C@H]1CCC[C@@H](N(C)C(=O)c2cccc(C(F)(F)F)c2)C1 | 97

More lines, now with the values ahead:

Row | Emax [%] | Compound
6 | 105 | Cc1ncn(CC(F)F)c1NC(=O)[C@H]1CCC[C@@H](N(C)C(=O)c2cccc(C(F)(F)F)c2)C1
7 | 98 | Cc1ncc(-c2nnc([C@H]3CCC[C@@H](N(C)C(=O)c4cccc(C(F)(F)F)c4)C3)[nH]2)n1C
8 | 115 | Cc1ncn(C(C)C)c1NC(=O)[C@H]1CCC[C@@H](N(C)C(=O)c2cccc(C(F)(F)F)c2)C1
9 | 121 | Cc1ncn(C2CCC2)c1-c1nnc([C@@H]2C[C@H](N(C)C(=O)c3cccc(C(F)(F)F)c3)CCO2)[nH]1

Biological target: T2, Probable G-protein coupled receptor 142 (Homo sapiens, UniProt Q7Z601)
T2 sequence (Q7Z601 whole entry): T1 sequence (whole entry)
Test: Agonist activity at human GPR142 receptor expressed in HEK293 cells assessed as accumulation of inositol phosphate incubated for 1 hr followed by IP1-d2 addition by HTRF assay
Type: functional, cell-based
Conditions: not given
How it was run: as §1

Row | Compound | EC50 [µM]
10 | Cc1ncn(CC(F)F)c1NC(=O)[C@H]1CCC[C@@H](N(C)C(=O)c2cccc(Cl)c2)C1 | 0.104
11 | CN(C(=O)c1cccc(C(F)(F)F)c1)[C@@H]1CCO[C@H](c2nnc(-c3cnc4n3CCOC4)[nH]2)C1 | 0.102
12 | CN(C(=O)c1cccc(C(F)(F)F)c1)[C@@H]1CCC[C@H](c2nnc(-c3cnc4n3CCOC4)[nH]2)C1 | 0.032
13 | Cc1ncn(CC(F)F)c1-c1nnc([C@H]2CCC[C@@H](N(C)C(=O)c3cccc(C(F)(F)F)c3)C2)[nH]1 | 0.041
14 | Cc1ncn(CCN2CCOCC2)c1NC(=O)[C@H]1CCC[C@@H](N(C)C(=O)c2cccc(C(F)(F)F)c2)C1 | 0.051

The remaining lines, values ahead:

Row | EC50 [µM] | Compound
15 | 0.063 | Cc1ncn(CC(F)F)c1NC(=O)[C@H]1CCC[C@@H](N(C)C(=O)c2cccc(C(F)(F)F)c2)C1
16 | 0.046 | Cc1ncc(-c2nnc([C@H]3CCC[C@@H](N(C)C(=O)c4cccc(C(F)(F)F)c4)C3)[nH]2)n1C
17 | 0.031 | Cc1ncn(C(C)C)c1NC(=O)[C@H]1CCC[C@@H](N(C)C(=O)c2cccc(C(F)(F)F)c2)C1
18 | 0.016 | Cc1ncn(C2CCC2)c1-c1nnc([C@@H]2C[C@H](N(C)C(=O)c3cccc(C(F)(F)F)c3)CCO2)[nH]1

Tested on: not listed separately
Test: Drug metabolism in mouse microsomes assessed as drug turnover at 20 uM measured after 30 mins by LCMS analysis
Type: ADME, Microsome
Conditions: read-out: Drug metabolism
How it was run: (§2)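 High-throughput microsomal stability: compound at 20 uM incubated with mouse, rat, dog or human liver microsomes at 37 °C; percent parent remaining measured after 30 min and reported as % turnover.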

Row | Compound | metabolised at 0.5 h, 20 µM [%]
19 | Cc1ncn(CC(F)F)c1NC(=O)[C@H]1CCC[C@@H](N(C)C(=O)c2cccc(Cl)c2)C1 | 54
20 | CN(C(=O)c1cccc(C(F)(F)F)c1)[C@@H]1CCO[C@H](c2nnc(-c3cnc4n3CCOC4)[nH]2)C1 | 27
21 | Cc1ncn(C)c1-c1nnc([C@@H]2C[C@H](N(C)C(=O)c3cccc(Cl)c3)CCO2)[nH]1 | 17
22 | CN(C(=O)c1cccc(C(F)(F)F)c1)[C@@H]1CCC[C@H](c2nnc(-c3cnc4n3CCOC4)[nH]2)C1 | 70
23 | Cc1ncn(CC(F)F)c1-c1nnc([C@H]2CCC[C@@H](N(C)C(=O)c3cccc(C(F)(F)F)c3)C2)[nH]1 | 82
24 | Cc1ncn(CCN2CCOCC2)c1NC(=O)[C@H]1CCC[C@@H](N(C)C(=O)c2cccc(C(F)(F)F)c2)C1 | 67

Next, values leading:

Row | metabolised at 0.5 h, 20 µM [%] | Compound
25 | 39 | Cc1ncn(C)c1-c1nnc([C@@H]2C[C@H](N(C)C(=O)c3cccc(OC(F)(F)F)c3)CCO2)[nH]1
26 | 64 | Cc1ncn(CC(F)F)c1NC(=O)[C@H]1CCC[C@@H](N(C)C(=O)c2cccc(C(F)(F)F)c2)C1
27 | 53 | Cc1ncc(-c2nnc([C@H]3CCC[C@@H](N(C)C(=O)c4cccc(C(F)(F)F)c4)C3)[nH]2)n1C
28 | 76 | Cc1ncn(C(C)C)c1NC(=O)[C@H]1CCC[C@@H](N(C)C(=O)c2cccc(C(F)(F)F)c2)C1
29 | 46 | Cc1ncn(C2CCC2)c1-c1nnc([C@@H]2C[C@H](N(C)C(=O)c3cccc(C(F)(F)F)c3)CCO2)[nH]1

Tested on: not listed separately
Test: Drug metabolism in dog microsomes assessed as drug turnover at 20 uM measured after 30 mins by LCMS analysis
Type: ADME, Canis lupus familiaris, Microsome
Conditions: read-out: Drug metabolism
How it was run: as §2

Row | Compound | metabolised at 0.5 h, 20 µM [%]
30 | Cc1ncn(CC(F)F)c1NC(=O)[C@H]1CCC[C@@H](N(C)C(=O)c2cccc(Cl)c2)C1 | 19
31 | CN(C(=O)c1cccc(C(F)(F)F)c1)[C@@H]1CCO[C@H](c2nnc(-c3cnc4n3CCOC4)[nH]2)C1 | 17
32 | Cc1ncn(C)c1-c1nnc([C@@H]2C[C@H](N(C)C(=O)c3cccc(Cl)c3)CCO2)[nH]1 | 16
33 | CN(C(=O)c1cccc(C(F)(F)F)c1)[C@@H]1CCC[C@H](c2nnc(-c3cnc4n3CCOC4)[nH]2)C1 | 52
34 | Cc1ncn(CC(F)F)c1-c1nnc([C@H]2CCC[C@@H](N(C)C(=O)c3cccc(C(F)(F)F)c3)C2)[nH]1 | 83
35 | Cc1ncn(CCN2CCOCC2)c1NC(=O)[C@H]1CCC[C@@H](N(C)C(=O)c2cccc(C(F)(F)F)c2)C1 | 19

More lines, now with the values ahead:

Row | metabolised at 0.5 h, 20 µM [%] | Compound
36 | 16 | Cc1ncn(C)c1-c1nnc([C@@H]2C[C@H](N(C)C(=O)c3cccc(OC(F)(F)F)c3)CCO2)[nH]1
37 | 38 | Cc1ncn(CC(F)F)c1NC(=O)[C@H]1CCC[C@@H](N(C)C(=O)c2cccc(C(F)(F)F)c2)C1
38 | 22 | Cc1ncc(-c2nnc([C@H]3CCC[C@@H](N(C)C(=O)c4cccc(C(F)(F)F)c4)C3)[nH]2)n1C
39 | 33 | Cc1ncn(C(C)C)c1NC(=O)[C@H]1CCC[C@@H](N(C)C(=O)c2cccc(C(F)(F)F)c2)C1
40 | 48 | Cc1ncn(C2CCC2)c1-c1nnc([C@@H]2C[C@H](N(C)C(=O)c3cccc(C(F)(F)F)c3)CCO2)[nH]1

Tested on: not listed separately
Test: Drug metabolism in human microsomes assessed as drug turnover at 20 uM measured after 30 mins by LCMS analysis
Type: ADME, Microsome
Conditions: read-out: Drug metabolism
How it was run: as §2

Row | Compound | metabolised at 0.5 h, 20 µM [%]
41 | Cc1ncn(CC(F)F)c1NC(=O)[C@H]1CCC[C@@H](N(C)C(=O)c2cccc(Cl)c2)C1 | 51
42 | CN(C(=O)c1cccc(C(F)(F)F)c1)[C@@H]1CCO[C@H](c2nnc(-c3cnc4n3CCOC4)[nH]2)C1 | 12
43 | Cc1ncn(C)c1-c1nnc([C@@H]2C[C@H](N(C)C(=O)c3cccc(Cl)c3)CCO2)[nH]1 | 7
44 | CN(C(=O)c1cccc(C(F)(F)F)c1)[C@@H]1CCC[C@H](c2nnc(-c3cnc4n3CCOC4)[nH]2)C1 | 84
45 | Cc1ncn(CC(F)F)c1-c1nnc([C@H]2CCC[C@@H](N(C)C(=O)c3cccc(C(F)(F)F)c3)C2)[nH]1 | 90
46 | Cc1ncn(CCN2CCOCC2)c1NC(=O)[C@H]1CCC[C@@H](N(C)C(=O)c2cccc(C(F)(F)F)c2)C1 | 38

Now from value to molecule:

Row | metabolised at 0.5 h, 20 µM [%] | Compound
47 | 10 | Cc1ncn(C)c1-c1nnc([C@@H]2C[C@H](N(C)C(=O)c3cccc(OC(F)(F)F)c3)CCO2)[nH]1
48 | 58 | Cc1ncn(CC(F)F)c1NC(=O)[C@H]1CCC[C@@H](N(C)C(=O)c2cccc(C(F)(F)F)c2)C1
49 | 69 | Cc1ncc(-c2nnc([C@H]3CCC[C@@H](N(C)C(=O)c4cccc(C(F)(F)F)c4)C3)[nH]2)n1C
50 | 48 | Cc1ncn(C(C)C)c1NC(=O)[C@H]1CCC[C@@H](N(C)C(=O)c2cccc(C(F)(F)F)c2)C1
51 | 82 | Cc1ncn(C2CCC2)c1-c1nnc([C@@H]2C[C@H](N(C)C(=O)c3cccc(C(F)(F)F)c3)CCO2)[nH]1

Tested on: not listed separately
Test: Drug metabolism in rat microsomes assessed as drug turnover at 20 uM measured after 30 mins by LCMS analysis
Type: ADME, Microsome
Conditions: read-out: Drug metabolism
How it was run: as §2

Row | Compound | metabolised at 0.5 h, 20 µM [%]
52 | Cc1ncn(CC(F)F)c1NC(=O)[C@H]1CCC[C@@H](N(C)C(=O)c2cccc(Cl)c2)C1 | 79
53 | CN(C(=O)c1cccc(C(F)(F)F)c1)[C@@H]1CCO[C@H](c2nnc(-c3cnc4n3CCOC4)[nH]2)C1 | 28
54 | Cc1ncn(C)c1-c1nnc([C@@H]2C[C@H](N(C)C(=O)c3cccc(Cl)c3)CCO2)[nH]1 | 15
55 | CN(C(=O)c1cccc(C(F)(F)F)c1)[C@@H]1CCC[C@H](c2nnc(-c3cnc4n3CCOC4)[nH]2)C1 | 80
56 | Cc1ncn(CC(F)F)c1-c1nnc([C@H]2CCC[C@@H](N(C)C(=O)c3cccc(C(F)(F)F)c3)C2)[nH]1 | 67
57 | Cc1ncn(CCN2CCOCC2)c1NC(=O)[C@H]1CCC[C@@H](N(C)C(=O)c2cccc(C(F)(F)F)c2)C1 | 63

Now from value to molecule:

Row | metabolised at 0.5 h, 20 µM [%] | Compound
58 | 14 | Cc1ncn(C)c1-c1nnc([C@@H]2C[C@H](N(C)C(=O)c3cccc(OC(F)(F)F)c3)CCO2)[nH]1
59 | 59 | Cc1ncn(CC(F)F)c1NC(=O)[C@H]1CCC[C@@H](N(C)C(=O)c2cccc(C(F)(F)F)c2)C1
60 | 41 | Cc1ncc(-c2nnc([C@H]3CCC[C@@H](N(C)C(=O)c4cccc(C(F)(F)F)c4)C3)[nH]2)n1C
61 | 52 | Cc1ncn(C(C)C)c1NC(=O)[C@H]1CCC[C@@H](N(C)C(=O)c2cccc(C(F)(F)F)c2)C1
62 | 13 | Cc1ncn(C2CCC2)c1-c1nnc([C@@H]2C[C@H](N(C)C(=O)c3cccc(C(F)(F)F)c3)CCO2)[nH]1
